The source of these data is ChEMBL document CHEMBL1671645, “Pharmacokinetics and absorption of posaconazole oral suspension under various gastric conditions in healthy volunteers” (Antimicrob Agents Chemother, 2009).

A short description of data set [1]: Tmax in healthy human at 400 mg administered as single dose suspension coadministered with nutritional supplement and 10 mg metoclopramide. The following applies: in vivo. The class given is ADME, organism-based. The procedure, abridged:
(§1)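 Single oral suspension dose with nutritional supplement, alone or with metoclopramide 10 mg orally three times daily on the day before and the day of dosing; three-way crossover, 7–10-day washout. EDTA plasma predose to 168 h, LC-MS/MS (LLOQ 5.00 ng/ml). t1/2 = ln(2)/K from terminal slope; Tmax median.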

Data set [2] concerns Homo sapiens. Put plainly: Toxicity in healthy human assessed as dizziness at 400 mg BID, po administered as suspension for 7 days coadministered with nutritional supplement. The following applies: in vivo, 168 h. The class given is organism-based. The procedure, abridged: (§2)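 Healthy volunteers (n = 12) took oral posaconazole suspension (40 mg/ml) for 7 days in a four-way randomized crossover with a 14- to 21-day washout. Subjects stayed fasted throughout, with nonfat snacks up to 800 cal/day allowed. Where given, Boost was taken with each dose. Safety covered adverse events, vital signs, clinical labs and 12-lead ECG, with AEs tabulated by body system and severity per treatment.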

Data set [3] can be described thus: Apparent total body clearance in fasted healthy human at 400 mg administered as single dose suspension coadministered with acidic carbonated beverage. The class given is ADME, organism-based. The following applies: in vivo. The procedure, abridged:
(§3)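 This was a four-way crossover in 12 healthy subjects with 7–10 day washouts. Each took one fasting 400 mg oral suspension dose, with 12 oz ginger ale and/or esomeprazole 40 mg once each morning on days −2 to 1, with dosing on day 1. Plasma was sampled 0–168 h and measured by LC-MS/MS (LLOQ 5.00 ng/ml). Analysis was noncompartmental, with CL/F = dose/AUC_I and V/F = (CL/F)/K.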

Data set [4] is described as follows: Cmax in healthy human plasma at 400 mg administered as single dose suspension coadministered with nutritional supplement. In kind it is ADME, organism-based. On the set-up: dose 400 mg. An outline of the steps: (§4)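 A three-way crossover in 13 healthy subjects gave one 400 mg oral suspension dose with a nutritional supplement, either alone, with metoclopramide 10 mg orally three times daily on the day before and the day of dosing, or with a single 4 mg dose of loperamide. Plasma was taken 0–168 h for LC-MS/MS. Analysis was noncompartmental.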

Data set [5] relates to Homo sapiens. The data set can be described thus: Toxicity in healthy human assessed as adverse events at 200 mg QID, po administered as suspension for 7 days coadministered with nutritional supplement. In kind it is organism-based. The following applies: in vivo, 168 h. The procedure, abridged:
(§5)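 Healthy volunteers monitored for adverse events, vital signs, clinical laboratory values and 12-lead ECG. Adverse events tabulated by body system or organ class and severity and summarized by treatment across the crossover regimens.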

The test system of data set [6] is Homo sapiens. The data set can be described thus: AUC in fasted healthy human at 400 mg BID, po administered as suspension for 7 days. In kind it is ADME, organism-based, Plasma. The following applies: in vivo, 168 h. An outline of the steps:
(§6)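 Twelve healthy subjects took oral suspension for 7 days as 400 mg BID or 200 mg QID, either fasting or with a Boost-type nutritional supplement, in a crossover with 14–21 day washouts. Nonfat snacks of 800 cal/day or less were allowed. Plasma was sampled 0–168 h after the day-7 morning dose only and analysed by LC-MS/MS. AUC is AUC_τ, normalized to dose.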

Data set [7] in a line: Tmax in healthy human at 200 mg QID, po administered as suspension for 7 days coadministered with nutritional supplement. The class given is ADME, organism-based. The following applies: in vivo. An outline of the steps: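 Healthy volunteers given oral suspension (40 mg/ml) for 7 days, fasted or with nutritional supplement (Boost); four-way crossover, 14–21-day washout, nonfat snacks ≤800 cal/day allowed. On day 7 only the morning dose was given; plasma sampled predose to 168 h after it. LC-MS/MS (LLOQ 5.00 ng/ml). t1/2 = ln(2)/K from log-linear terminal slope; Tmax as median.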

Data set [8] is described as follows: Apparent volume of distribution in fasted healthy human at 400 mg administered as single dose suspension. In kind it is ADME, organism-based. The following applies: in vivo, read-out: Vc/F.
Data set [9] can be described thus: Cmax in plasma in hematopoietic stem cell transplant recipient human with GVHD and diarrhea. The class given is ADME, organism-based.
The test system of data set [10] is Homo sapiens. Put plainly: Toxicity in healthy human assessed as adverse events at 400 mg administered as single dose suspension coadministered with nutritional supplement and 4 mg loperamide as two 2 mg tablets. The class given is organism-based. The following applies: in vivo. An outline of the steps: as §5
Data set [11] concerns Homo sapiens. Put plainly: Toxicity in healthy human assessed as nausea at 400 mg administered as single dose suspension coadministered with nutritional supplement. The class given is organism-based. The following applies: in vivo. The procedure, abridged: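 Three-way randomized crossover in 13 healthy volunteers with a 7- to 10-day washout. Each period was one 400-mg oral posaconazole suspension dose with a nutritional supplement. Metoclopramide 10 mg was given orally three times daily on the day before and the day of dosing; loperamide was a single 4 mg. Safety was assessed from adverse events, tabulated by body system and severity per treatment.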

Data set [12] is described as follows: Half life in healthy human at 400 mg administered as single dose suspension coadministered with nutritional supplement. The following applies: in vivo. The class given is ADME, organism-based. The procedure, abridged:
as §1

Data set [13] deals with Homo sapiens. Put plainly: AUC in healthy human at 200 mg QID, po administered as suspension for 7 days coadministered with nutritional supplement. The class given is ADME, organism-based, Plasma. The following applies: in vivo, 168 h. An outline of the steps: as §6
Data set [14] in a line: Apparent volume of distribution in fasted healthy human at 400 mg administered as single dose suspension coadministered with acidic carbonated beverage and proton pump inhibitor. The class given is ADME, organism-based. The following applies: in vivo, read-out: Vc/F. The procedure, abridged:
as §3

Data set [15] concerns Homo sapiens. The data set can be described thus: Toxicity in healthy human assessed as dizziness at 400 mg BID, po administered as suspension for 7 days. In kind it is organism-based. The following applies: in vivo, 168 h. The procedure, abridged: as §2
A short description of data set [16]: Cmax in healthy human plasma at 400 mg administered as single dose suspension coadministered with nutritional supplement and 10 mg metoclopramide. The class given is ADME, organism-based. On the set-up: dose 400 mg. The procedure, abridged: as §4

As for `CC[C@@H]([C@H](C)O)n1ncn(-c2ccc(N3CCN(c4ccc(OC[C@@H]5CO[C@@](Cn6cncn6)(c6ccc(F)cc6F)C5)cc4)CC3)cc2)c1=O` [POSACONAZOLE], the Tmax in data set [1] came out at 5 h; in data set [7], 4 h. The Activity is 33% in data set [2]; 75% in [5]; 38% in data set [10]; 23% in [11]; 33% in data set [15]. In addition, in data set [3], the CL/F was 870 mL/min. Further, the Cmax in [4] was determined as 303 ng/mL; in data set [9], 623 ng/mL; in data set [16], 232 ng/mL. In addition, the AUC is 52300 ng·h/mL in data set [6] and 112000 ng·h/mL in data set [13]. Also, the Vd/F was 3580 L in data set [8] and 3920 L in [14]. The half-life in data set [12] was 24.3 h.
